# Results published in the RNAGym collection of RNA variant scans (doi:10.1126/science.aae0568).
# This sample holds only a part of the variants without activity.
# B1: tRNA (parent)
# chain: GUUCCGUUGGCGUAAUGGUAACGCGUCUCCCUCCUAAGGAGAAGACUGCGGGUUCGAGUCCCGUACGGAACG
# Variants of: B1
# Test: yeast fitness relative to wild type (ratio to wild type); higher = fitter; tRNA-Arg(CCU), competitive growth, 37 C, YPD
# Summary of the method: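 Start and end populations of a pooled competition were compared by 100-nucleotide paired-end sequencing of gene amplicons. The Saccharomyces cerevisiae strains carried tRNA-Arg(CCU) gene variants at the native genomic locus, synthesised with a 3% per-site mutation rate at 69 sites, and competed in YPD at 37°C for 24 hours in six parallel replicates. Darwinian fitness relative to wild type was based on the change in genotype frequencies. Genotypes required ≥ 100 starting reads, and estimates < 0.5 were set to 0.5.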
row,Variant,yeast fitness
1,G17A U59C,0.62
2,G17C A21G C27U C33G A42U,0.621
3,G17A G23C C33G C46A C66A,≤ 0.5
4,G17A U32C A40G A70G,≤ 0.5
5,U16G G44A C62U,0.652
6,G17C A20C G52C,≤ 0.5
7,G17A G50C,0.647
8,G17A C55U C62U,≤ 0.5
9,G17C A43U G48A C66G,≤ 0.5
10,G17C C27U U53G,≤ 0.5
11,G17A A65U,0.805
12,G17A C33G A40U A45G A65G,≤ 0.5
13,G17A C22U C27A C30G C49A,≤ 0.5
14,G17A A57U,0.644
15,G17C A37G G56C,≤ 0.5
16,G17A A20G G25C C34U C46G G63A A65C,0.561
17,G17C G23C A43U C49A C66U A70U,0.603
18,U16G C31G C61A C66U,≤ 0.5
19,U16G C33U G44C,≤ 0.5
20,G17C C24U G41A,≤ 0.5
21,G17C A20U A42U G67A,≤ 0.5

row,Variant,yeast fitness
1,G17C A20C C34A U47A A57U,≤ 0.5
2,G17C C22G C30U G41C C46U,0.708
3,G17A G68A,0.81
4,G17A G68C,0.928
5,G17C A70U,0.713
6,G17C A70C,0.751
7,G17C A70G,0.616
8,U16G G17C A43U G52C,≤ 0.5
9,U16G G23C U35C G63A,≤ 0.5
10,G17A C22A C31A C33A C49A,0.573
11,G17A U19C,0.95
12,G17C G18C G63C U64C,≤ 0.5
13,G17C C22U C60G,0.719
14,G17A C31G C49G,≤ 0.5
15,U16G C29U C55G,≤ 0.5
16,G17C G44A A45C,≤ 0.5
17,G17A A20G U28A U35A A70C,≤ 0.5
18,G17C G41A G56C,0.619
19,G17A U19A C30U G67A,≤ 0.5
20,U16G G56C,≤ 0.5
21,G17A G41A,0.665

row,Variant,yeast fitness
1,G17C C22G C30U G41C,0.612
2,G17A C55A,0.547
3,G17A C55G,≤ 0.5
4,U16G G18C U59A A65U,0.687
5,G17A G58A,0.794
6,G17A C22G C27A A45U G56C G63C G67C,≤ 0.5
7,G17C A37C A40C C61U G68A,≤ 0.5
8,G17A C22A A45C G67C,≤ 0.5
9,G17A C24G C33G C60U,≤ 0.5
10,G17C A42C C55U,≤ 0.5
11,U16G C22G A65U,0.722
12,G17A C22G C27A A36G,≤ 0.5
13,G17A U19A C24U G25C,≤ 0.5
14,G17C C29G G39A,≤ 0.5
15,U16G G23A A40U,≤ 0.5
16,G17C G18C C30G U53A U64G,≤ 0.5
17,G17C C49U G63C,≤ 0.5
18,G17A G52A,0.549
19,U16G C27G,0.639
20,G17C A21G U59G A65C,≤ 0.5
21,G17C C31A,0.551

row,Variant,yeast fitness
1,G17A C27G C61U,≤ 0.5
2,G17A A37U U47A G68C,0.645
3,G17A C33G C66U,≤ 0.5
4,U16G C22G U32C,0.767
5,G17A A40C,0.668
6,U16G C30U A65U,≤ 0.5
7,G17C C30G C55G A70G,≤ 0.5
8,G17A U19A G23A C31U C34A G48C C62U,≤ 0.5
9,U16G G25A U28G C34U G63C,≤ 0.5
10,G17C C29G A43G,≤ 0.5
11,U16G C34U A40G A43G C62A A69C,≤ 0.5
12,G17A A21G U26C C62U,≤ 0.5
13,G17C A20U C33G A70U,≤ 0.5
14,U16G U19G C29G G50C C66U,≤ 0.5
15,G17A U54C U59C C61G,≤ 0.5
16,G17A C33A A37U A57G,≤ 0.5
17,G17C C62U A65C,0.593
18,U16G C61U,0.75
19,U16G U28A A42U U54A,≤ 0.5
20,U16G C22A A57G,≤ 0.5
21,G17A A42G G50A,≤ 0.5
